S1P4 antagonist = human S1P4 receptor antagonism; 0.26% of 220,000 active; inhibition, % at 4.98 µM; O95977; AID 1510; S1P4-expressing cells, antagonist mode, reporter read-out; in the data active means inhibition above about 29%;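 further: 0% = wells stimulated with agonist and 100% = vehicle wells without agonist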
NPY-Y2 antag = blocks the human neuropeptide Y Y2 receptor; P49146; NPY-Y2 expressing cells, antagonist mode; inhibition, % at 2.7 µM; 0.99% of 140,000 active; in the data active means inhibition above about 17%;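 further: 0% = vehicle with agonist challenge and 100% = reference antagonist with challenge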
NPY1 pot ag = potentiates or activates human NPY-Y1 receptor; P25929; NPY-Y1 expressing cells, potentiator/agonist activation; activation, % at 3.6 µM; 0.37% of 220,000 active; in the data active means activation above about 33%, passing the limit was not always enough;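 further: cells stimulated with NPY at EC10 then isoproterenol at EC100; 0% = low agonist plus stimulus and 100% = saturating agonist plus stimulus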
Target sequence (P25929 whole entry, looked up): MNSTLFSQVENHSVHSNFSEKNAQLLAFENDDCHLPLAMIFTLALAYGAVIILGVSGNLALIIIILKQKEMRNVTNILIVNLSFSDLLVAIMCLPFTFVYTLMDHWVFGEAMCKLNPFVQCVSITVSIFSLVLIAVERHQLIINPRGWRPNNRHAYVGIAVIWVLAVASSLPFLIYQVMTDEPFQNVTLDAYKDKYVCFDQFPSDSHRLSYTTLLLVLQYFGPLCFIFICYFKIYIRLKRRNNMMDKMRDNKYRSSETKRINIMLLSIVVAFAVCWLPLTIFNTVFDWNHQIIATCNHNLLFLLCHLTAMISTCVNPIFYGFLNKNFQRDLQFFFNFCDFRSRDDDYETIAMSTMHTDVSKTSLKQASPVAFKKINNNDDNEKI
NPY-Y1 antag = NPY-Y1 (human) receptor antagonism | 1% of 200,000 active | P25929 | inhibition, % at 3.6 µM | HEK293-CNG Y1 cells, membrane potential fluorescence; NPY at EC95, then isoproterenol;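 active means inhibition above the campaign mean inhibition of all tested compounds plus 3 SD, cut at about 20% in these data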;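 further: 0% = DMSO wells given NPY plus isoproterenol and 100% = isoproterenol alone without NPY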
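Test system – HEK293 Y1/CNG channel cell line · Also added – NPY agonist 25 nM, then isoproterenol 1 µM plus Ro 20-1724 25 µM · Compound dosing – one concentration, 3.6 µM, in 0.4% DMSO · Schedule – compound incubation 1 h at room temperature, readout 45 min post-stimulation · Technique – fluorescence, membrane potential probe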
NPY2 pot ag = potentiators or agonists of human neuropeptide Y receptor Y2 | P49146 | cells expressing NPY-Y2, potentiator/agonist read-out | activation, % at 3.6 µM | 0.45% of 220,000 active; in the data active means activation above about 27%;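 further: cells stimulated with NPY near EC25 plus isoproterenol at EC100; 0% = vehicle plus submaximal agonist and 100% = vehicle plus saturating agonist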
S1P4 ag = agonists of human S1P4 receptor; S1P4-expressing cell line, agonist reporter assay; 0.35% of 220,000 active; activation, % at 4.98 µM; in the data active means activation above about 11%;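 further: 0% = DMSO vehicle and 100% = reference agonist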
S1P4 antag cf = confirmation of human S1P4 receptor antagonists; AID 1524; 71% of 520 active; S1P4-expressing cell line, antagonist mode, reporter read-out; inhibition, % at 4.98 µM; shares compounds with S1P4 antagonist; in the data active means inhibition above about 30%
S1P1 antagonist = blocks human S1P1, counter-screen for S1P4 antagonists | shares compounds with S1P4 antagonist | cell-based S1P1 antagonist counterscreen, inhibition | inhibition, % at 4.98 µM | 37% of 520 active; in the data active means inhibition above about 40%;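 further: receptor stimulated with S1P near its EC80; 0% = agonist stimulated wells and 100% = vehicle only wells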
* = called active by the depositor. Only some compounds are listed: those with a hit (about 2.4% of all), similar ones and a draw of the others.

COc1ccc(/C=C/C(=O)NC(=S)NN2CCCCC2c2cccnc2)cc1OC (configuration not stated) was read as S1P4 antagonist -6, NPY-Y2 antag 3, NPY1 pot ag -13, NPY-Y1 antag 10, NPY2 pot ag -15 and S1P4 ag 4.
For c1ccc(CN2CCN(c3nc(N4CCOCC4)c4ccccc4n3)CC2)cc1 the results were S1P4 antagonist 36*, NPY-Y2 antag 5, NPY1 pot ag -30, NPY-Y1 antag 6, NPY2 pot ag -12, S1P4 ag 0, S1P4 antag cf 8 and S1P1 antagonist 34.
For Nc1ncnc2c1ncn2C1OC(CO)C(O)C1O (configuration not stated) the results were S1P4 antagonist 39*, NPY1 pot ag -28, NPY-Y1 antag -3, NPY2 pot ag -29, S1P4 ag -2, S1P4 antag cf 67* and S1P1 antagonist 41*.
Cc1ccccc1NC(=O)N1CCc2ccccc2C1 was read as S1P4 antagonist 32*, NPY1 pot ag 9, NPY-Y1 antag 10, NPY2 pot ag -5, S1P4 ag 1, S1P4 antag cf 80* and S1P1 antagonist -7.
`N/C(=N\OC(=O)COc1cc(Cl)c(Cl)cc1Cl)c1ccccn1` gave S1P4 antagonist 7, NPY1 pot ag 5, NPY-Y1 antag 9, NPY2 pot ag -1 and S1P4 ag 2.
Screening O=C(OCn1ncc(Br)c(Br)c1=O)c1ccc(F)cc1 returned S1P4 antagonist 78*, NPY-Y2 antag -1, NPY1 pot ag -34, NPY-Y1 antag 0, NPY2 pot ag 9, S1P4 ag -2, S1P4 antag cf 117* and S1P1 antagonist 47*.
`O=C(COC(=O)/C=C/C(=O)OCC(=O)Nc1ccccc1F)Nc1ccccc1F` gave S1P4 antagonist 13, NPY1 pot ag -2, NPY2 pot ag -9 and S1P4 ag 2.
For O=C(Cn1ncc(Cl)c(Cl)c1=O)N1CCN(Cc2ccccc2)CC1 the results were S1P4 antagonist 71*, NPY1 pot ag 15, NPY-Y1 antag -8, NPY2 pot ag 4, S1P4 ag -2, S1P4 antag cf 118* and S1P1 antagonist 61*.
`O=c1ccsn1Cc1ccccc1` gave S1P4 antagonist 33*, NPY-Y2 antag 3, NPY1 pot ag -12, NPY-Y1 antag 0, NPY2 pot ag 4, S1P4 ag 0, S1P4 antag cf 36* and S1P1 antagonist 16.
`CCCn1ncc(CN2CCCC(C(=O)c3cccc(OC(C)C)c3)C2)c1C` (configuration not stated) gave S1P4 antagonist -12, NPY1 pot ag -3, NPY2 pot ag -47 and S1P4 ag 0.
For COC(=O)c1scc2c(=O)cc(C(F)(F)F)[nH]c12 the results were S1P4 antagonist 35*, NPY1 pot ag -1, NPY2 pot ag -10, S1P4 ag 1, S1P4 antag cf 69* and S1P1 antagonist 51*.
`N[C@@H](Cc1ccccc1)c1nnc(SC/C=C/c2ccccc2)o1` gave S1P4 antagonist 4, NPY1 pot ag -26, NPY2 pot ag -17 and S1P4 ag 1.
`COC(=O)c1[nH]c2ccccc2c1NC(=O)C(C)N1CC(C)OC(C)C1` (configuration not stated) gave S1P4 antagonist -8, NPY1 pot ag -18, NPY2 pot ag -17 and S1P4 ag 2.
`Cc1ccc(S(=O)(=O)N(CC(=O)O)Cc2ccccc2F)cc1` gave S1P4 antagonist -13, NPY-Y2 antag 6, NPY1 pot ag -12, NPY-Y1 antag -1, NPY2 pot ag 5 and S1P4 ag 1.
CC(C)N1CCC2(CC1)N=C(c1ccc3c(c1)OCO3)CC(c1cc(Cl)ccc1O)N2 (configuration not stated) was read as S1P4 antagonist 35*, NPY-Y2 antag 4, NPY1 pot ag 17, NPY-Y1 antag 0, NPY2 pot ag 3, S1P4 ag 0, S1P4 antag cf 79* and S1P1 antagonist 23.
CCN(CC)c1ccc2c(Cl)c(Br)c(=O)oc2c1 was read as S1P4 antagonist 53*, NPY-Y2 antag 7, NPY1 pot ag -29, NPY-Y1 antag 0, NPY2 pot ag -6, S1P4 ag 1, S1P4 antag cf 104* and S1P1 antagonist 74*.
`COc1cccc(CC(=O)N[C@@H](CCSC)c2nc3ccccc3[nH]2)c1` gave S1P4 antagonist 3, NPY1 pot ag -1, NPY-Y1 antag 2, NPY2 pot ag 1 and S1P4 ag 0.
CN(C)S(=O)(=O)c1ccc(N2CCCC2)c(C(=O)N2CCN(c3ccc([N+](=O)[O-])cc3)CC2)c1 was read as S1P4 antagonist 5, NPY1 pot ag -8, NPY-Y1 antag -4, NPY2 pot ag 12 and S1P4 ag 0.
For Cc1nn(C)c(C)c1N1C(=O)c2cccc3c(Br)ccc(c23)C1=O the results were S1P4 antagonist 44*, NPY-Y2 antag 7, NPY1 pot ag -3, NPY-Y1 antag 7, NPY2 pot ag 0, S1P4 ag 1, S1P4 antag cf 89* and S1P1 antagonist 85*.
Screening O=[N+]([O-])c1ccc(N/N=C/c2c[nH]c3ccccc23)cc1 returned S1P4 antagonist 37*, NPY-Y2 antag -8, NPY1 pot ag 55*, NPY-Y1 antag -20, NPY2 pot ag 48*, S1P4 ag -3, S1P4 antag cf 50* and S1P1 antagonist 78*.
Screening Cc1cc(N2CCOCC2)ccc1/C=C\[N+](=O)[O-] returned S1P4 antagonist 39*, NPY-Y2 antag -3, NPY1 pot ag -13, NPY-Y1 antag -3, NPY2 pot ag 13, S1P4 ag -2, S1P4 antag cf 82* and S1P1 antagonist -24.
`Cc1ccc(N2C(=O)CC(Sc3ccccc3C(=O)O)C2=O)cc1` (configuration not stated) gave S1P4 antagonist -13, NPY-Y2 antag -1, NPY1 pot ag -3, NPY-Y1 antag 9, NPY2 pot ag 8 and S1P4 ag 1.
For CC(=O)c1ccc(OCC(O)CN2CCN(Cc3ccccc3)CC2)cc1 (configuration not stated) the results were S1P4 antagonist -13, NPY-Y2 antag 4, NPY1 pot ag -16, NPY-Y1 antag 2, NPY2 pot ag 9 and S1P4 ag -4.
For O=C(O)c1nnn(-c2cccc(C(F)(F)F)c2)c1-c1ccccc1 the results were S1P4 antagonist 15, NPY1 pot ag -8, NPY2 pot ag -14 and S1P4 ag -2.
For Cc1cc2c(c(N3CCOCC3)n1)C(=O)OC2 the results were S1P4 antagonist 35*, NPY-Y2 antag 3, NPY1 pot ag -1, NPY-Y1 antag 1, NPY2 pot ag -13, S1P4 ag 0, S1P4 antag cf -3 and S1P1 antagonist -1.

High-throughput results as filed in PubChem BioAssay.
